Reference: ChEMBL document CHEMBL1149105, “3-(4-phenoxyphenyl)pyrazoles: a novel class of sodium channel blockers” (J Med Chem, 2004)

How the values were obtained:
[1] = biological target: T1, Sodium channel protein type 4 subunit alpha (Homo sapiens, UniProt P35499); assay: Affinity for inactive human SkM1 sodium channel expressed in HEK293 cells; format: cell-based
Procedure, shortened: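 Whole-cell voltage clamp at room temperature on HEK-293 cells stably expressing hSkM1, recorded 3–4 days after plating. Cells were held at -120 mV. 10–12 conditioning prepulses (3 s, 10 mV steps) were each followed by a 5 ms test pulse to 0 mV at 1/7 s. Boltzmann V1/2 and k were taken without and with drug (final 0.003–10 μM, ≤0.1% DMSO). Ki came from the modified Bean equation. Mean ± SEM, n = 3–4.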
Target sequence in this assay (P35499 whole entry): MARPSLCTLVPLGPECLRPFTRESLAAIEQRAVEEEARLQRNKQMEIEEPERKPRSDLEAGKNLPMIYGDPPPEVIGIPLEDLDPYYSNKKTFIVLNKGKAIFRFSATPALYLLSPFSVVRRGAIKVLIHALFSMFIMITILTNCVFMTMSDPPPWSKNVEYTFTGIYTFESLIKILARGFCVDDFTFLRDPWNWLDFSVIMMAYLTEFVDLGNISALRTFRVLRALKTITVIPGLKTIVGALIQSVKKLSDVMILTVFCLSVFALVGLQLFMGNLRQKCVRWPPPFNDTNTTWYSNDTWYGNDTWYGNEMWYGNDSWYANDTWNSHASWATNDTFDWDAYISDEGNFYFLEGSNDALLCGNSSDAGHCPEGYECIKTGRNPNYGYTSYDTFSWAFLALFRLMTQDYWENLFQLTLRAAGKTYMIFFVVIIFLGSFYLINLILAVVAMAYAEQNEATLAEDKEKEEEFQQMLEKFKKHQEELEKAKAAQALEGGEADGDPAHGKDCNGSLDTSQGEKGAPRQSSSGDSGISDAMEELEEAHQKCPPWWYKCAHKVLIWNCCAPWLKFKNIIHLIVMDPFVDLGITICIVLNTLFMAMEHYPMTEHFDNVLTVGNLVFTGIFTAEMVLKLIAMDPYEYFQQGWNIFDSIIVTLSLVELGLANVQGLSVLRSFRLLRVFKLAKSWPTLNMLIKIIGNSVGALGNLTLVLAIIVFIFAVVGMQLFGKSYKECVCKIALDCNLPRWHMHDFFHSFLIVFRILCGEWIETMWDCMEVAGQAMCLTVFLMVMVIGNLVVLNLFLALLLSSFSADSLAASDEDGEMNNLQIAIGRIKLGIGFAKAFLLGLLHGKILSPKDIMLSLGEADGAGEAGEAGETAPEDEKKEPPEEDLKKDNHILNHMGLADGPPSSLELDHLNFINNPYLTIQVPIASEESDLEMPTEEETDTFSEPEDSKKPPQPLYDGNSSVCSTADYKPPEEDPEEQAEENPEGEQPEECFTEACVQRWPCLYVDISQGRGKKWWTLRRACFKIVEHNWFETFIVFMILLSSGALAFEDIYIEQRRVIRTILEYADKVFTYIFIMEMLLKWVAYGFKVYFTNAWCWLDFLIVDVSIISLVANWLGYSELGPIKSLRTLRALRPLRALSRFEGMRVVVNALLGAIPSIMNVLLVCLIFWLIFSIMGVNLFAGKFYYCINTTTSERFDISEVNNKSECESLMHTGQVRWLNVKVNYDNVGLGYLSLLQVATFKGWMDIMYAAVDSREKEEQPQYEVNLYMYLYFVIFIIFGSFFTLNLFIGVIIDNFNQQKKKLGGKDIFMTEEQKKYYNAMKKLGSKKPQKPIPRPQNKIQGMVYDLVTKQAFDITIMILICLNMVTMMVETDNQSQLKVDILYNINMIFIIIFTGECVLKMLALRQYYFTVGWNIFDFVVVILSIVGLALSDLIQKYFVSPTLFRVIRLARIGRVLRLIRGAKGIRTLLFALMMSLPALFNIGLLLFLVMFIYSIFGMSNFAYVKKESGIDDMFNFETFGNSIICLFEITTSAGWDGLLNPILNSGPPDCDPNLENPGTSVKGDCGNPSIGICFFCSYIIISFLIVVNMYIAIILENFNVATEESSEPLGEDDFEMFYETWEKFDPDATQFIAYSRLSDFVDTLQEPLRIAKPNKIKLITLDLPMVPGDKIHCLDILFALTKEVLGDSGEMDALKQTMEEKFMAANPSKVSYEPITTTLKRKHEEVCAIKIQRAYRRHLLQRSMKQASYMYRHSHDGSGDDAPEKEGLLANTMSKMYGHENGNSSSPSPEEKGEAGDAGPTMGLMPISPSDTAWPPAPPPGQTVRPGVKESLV

[2] = biological target: T1, Sodium channel protein type 4 subunit alpha; assay: Relative affinity for inactivated and resting human SkM1 expressed in HEK293 cells; format: cell-based
Target sequence in this assay (P35499 whole entry, looked up): as the sequence (P35499 whole entry) above

[3] = biological target: T1, Sodium channel protein type 4 subunit alpha; assay: Affinity for resting human SkM1 sodium channel expressed in HEK293 cells; format: cell-based
Procedure, shortened: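 Tonic block was measured by whole-cell patch clamp on hSkM1-expressing HEK-293 cells at room temperature. Cells were held at -120 mV, where all channels are resting, and depolarized to 0 mV. Peak current was compared between control and 3 μM antagonist applied by flow pipes from DMSO stock. The fractional response gave Kr = FR/(1−FR)·[antag], with slope n = 1. Mean ± SEM, n = 3–4.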
Target sequence in this assay (P35499 whole entry, looked up): as the sequence (P35499 whole entry) above

[4] = biological target: T1, Sodium channel protein type 4 subunit alpha; conditions: HEK293
Target sequence in this assay (P35499 whole entry, looked up): as the sequence (P35499 whole entry) above

## c1ccc(-c2cc[nH]n2)cc1
[1]
  Ki: 61000 nM
[2]
  Ratio: 18
[3]
  Kr: 1110 µM

## CNC(=O)n1ccc(-c2ccc(Oc3ccc(F)cc3)cc2)n1
[1]
  Ki: 150 nM
[2]
  Ratio: 140
[3]
  Kr: 21 µM

## Nc1nnc(-c2cccc(Cl)c2Cl)c(N)n1 [LAMOTRIGINE]
[1]
  Ki: 17000 nM
[2]
  Ratio: 85
[3]
  Kr: 1440 µM

## NC(=O)n1ccc(-c2ccc(Oc3ccc(F)cc3)cc2)n1
[1]
  Ki: 31 nM
[2]
  Ratio: 194
[3]
  Kr: 6 µM

## NC(=O)n1ccc(-c2ccc(Oc3ccc(F)cc3F)cc2)n1
[1]
  Ki: 25 nM
[2]
  Ratio: 400
[3]
  Kr: 10 µM

## CN(C)C(=O)n1ccc(-c2ccc(Oc3ccc(F)cc3)cc2)n1
[1]
  Ki: 340 nM
[2]
  Ratio: 76
[3]
  Kr: 26 µM

## Cn1ccc(-c2ccc(Oc3ccc(F)cc3)cc2)n1
[1]
  Ki: 690 nM
[2]
  Ratio: 30
[3]
  Kr: 21 µM

## NC(=O)n1ccc(-c2ccc(Oc3ccccc3)cc2)n1
[1]
  Ki: 35 nM
[2]
  Ratio: 143
[3]
  Kr: 5 µM

## COc1ccc(-c2cc[nH]n2)cc1
[1]
  Ki: 81000 nM
[2]
  Ratio: 9
[3]
  Kr: 710 µM

## NC(=O)N1c2ccccc2C=Cc2ccccc21 [CARBAMAZEPINE]
[1]
  Ki: 52000 nM
[2]
  Ratio: 14
[4]
  Kr: 720 µM

## Fc1ccc(Oc2ccc(-c3cc[nH]n3)cc2)cc1
[1]
  Ki: 200 nM
[2]
  Ratio: 85
[3]
  Kr: 17 µM

## c1ccc(Oc2ccc(-c3cc[nH]n3)cc2)cc1
[1]
  Ki: 240 nM
[2]
  Ratio: 67
[3]
  Kr: 16 µM

## NC(=O)n1ccc(-c2ccc(Oc3ccc([N+](=O)[O-])cc3)cc2)n1
[1]
  Ki: 31 nM
[2]
  Ratio: 226
[3]
  Kr: 7 µM

## O=C1NC(=O)C(c2ccccc2)(c2ccccc2)N1 [PHENYTOIN]
[1]
  Ki: 24000 nM
[2]
  Ratio: 26
[3]
  Kr: 620 µM

## NC(=O)N/N=C/c1ccc(Oc2ccc(F)cc2)cc1
[1]
  Ki: 180 nM
[2]
  Ratio: 150
[3]
  Kr: 27 µM
